# Source: PubChem BioAssay (Broad Institute)
# Compounds with a hit are over-represented: about 0.99% of the library has one in this group of screens.
# Dyrk1A ADPGlo: inhibitors of rat Dyrk1A kinase. 0.43% of 310,000 active. ADP-Glo luminescence, NFATc1 peptide. inhibition, % at 12.5 µM. Q63470. AID 504441; in the data active = inhibition above about 50%;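 note: plate controls were vehicle with enzyme for no effect and no enzyme for full effect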
# GSK3beta inhib: human GSK3beta kinase inhibition; GST-GSK3beta kinase, ADP-Glo luminescence, 60 min; hits give low values; activity score (negative = inhibition), % at 10 µM; 0.038% of 300,000 active; AID 2097;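 active = more than half of replicate wells score below -50%, meaning over 50% inhibition versus plate controls; inconclusive = some replicates but at most half score below -50%; inactive = no replicate scores below -50%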;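 note: 0% = median DMSO wells and -100% = median GW8510 positive control wells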
# Target sequence (P49841 whole entry, looked up): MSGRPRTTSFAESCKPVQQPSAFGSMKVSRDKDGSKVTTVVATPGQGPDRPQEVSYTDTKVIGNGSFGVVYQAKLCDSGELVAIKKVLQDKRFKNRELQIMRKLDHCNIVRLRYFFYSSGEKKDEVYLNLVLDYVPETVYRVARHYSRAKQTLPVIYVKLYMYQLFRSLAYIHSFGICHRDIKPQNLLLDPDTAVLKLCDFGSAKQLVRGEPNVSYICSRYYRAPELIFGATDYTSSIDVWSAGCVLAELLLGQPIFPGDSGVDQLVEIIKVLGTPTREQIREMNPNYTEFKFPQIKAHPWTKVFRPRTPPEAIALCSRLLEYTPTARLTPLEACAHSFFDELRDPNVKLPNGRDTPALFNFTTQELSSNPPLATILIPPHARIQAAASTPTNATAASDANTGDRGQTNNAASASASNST
#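 Assay system: GST-fused GSK3beta enzyme, cell-free / Medium: Tris pH 7.5 buffer with MgCl2, DTT, BSA, heparin / Also added: peptide substrate plus 25 µM ATP (final) / Compound: 10 µM single point / Timing: kinase reaction with compound 60 min at room temperature / Detection: ADP-Glo luminescence / Benchmarks: DMSO neutral wells and GW8510 at 20 µM as positive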
# STK33 inh: human STK33 kinase inhibition | 0.073% of 320,000 active | purified STK33, MBP phosphorylation, ADP-Glo luminescence | inhibition, % at 10 µM;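 active = inhibition at or above 25%, using the most active replicate where run in duplicate; inactive = inhibition below 25%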
# GSK3A inh: inhibitors of human GSK-3 alpha kinase; P49840; ADP-Glo luminescence, 60 min; inhibition, % at 10 µM; 0.1% of 320,000 active; AID 2650;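 active = more than half of replicates show inhibition above 20%; inconclusive = some but at most half of replicates above 20% inhibition; inactive = no replicate shows inhibition above 20%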;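 note: GST-tagged GSK-3 alpha with peptide substrate and 25 µM ATP; 0% = DMSO neutral wells and 100% = GW8510 positive control wells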
# AI-2 QS mod: modulators of Vibrio harveyi AI-2 quorum sensing system. Vibrio harveyi JMH597 AI-2 luminescence/OD600 ratio, 9 h; hits give low values; strain lacks LuxN and CqsS sensors; 0 = neutral-control median. activity change, % at 7.5 µM. 0.4% of 300,000 active. AID 2094; in the data active = activity change below about -75%, passing the limit was not always enough; inconclusive = no clear call, values can overlap the other calls;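 note: luminescence divided by OD600 gain over 9 h not by final OD600 alone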
# Rce1 inhib: blocks yeast Ras-converting enzyme; yeast membranes, quenched prenylated peptide cleavage fluorescence; calls only; 0.27% of 290,000 active;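 active = fall in fluorescence gain of 50% or more versus controls, with final raw signal at or below 3038400; inconclusive = same 50% fall but final raw signal above 3038400; inactive = fall in fluorescence gain under 50%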;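 note: plate controls were neutral control wells for no effect and wells lacking membranes for full effect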
# Target sequence (Q03530 whole entry, looked up): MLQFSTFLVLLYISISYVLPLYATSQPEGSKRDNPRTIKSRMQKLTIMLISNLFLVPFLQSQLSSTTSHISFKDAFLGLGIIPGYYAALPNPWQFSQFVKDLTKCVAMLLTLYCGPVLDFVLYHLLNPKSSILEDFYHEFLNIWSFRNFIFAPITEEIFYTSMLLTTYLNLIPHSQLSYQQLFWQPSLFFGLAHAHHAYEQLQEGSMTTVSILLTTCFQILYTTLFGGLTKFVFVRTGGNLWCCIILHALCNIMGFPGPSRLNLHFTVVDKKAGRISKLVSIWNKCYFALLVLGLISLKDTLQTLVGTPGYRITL
# JMH597 growth: retest Vibrio harveyi JMH597 growth inhibition. OD600 absorbance, 9 h; lacks LuxN and CqsS sensors. 1% of 750 active. AID 2726. shares compounds with AI-2 QS mod. growth inhibition, % at 7.5 µM;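 active = every replicate shows growth inhibition above 50%; inconclusive = at least half, but not all, replicates pass that cutoff; inactive = fewer than half of replicates pass it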
# BB721 lum counter: retest counter-screen: luminescence loss in constitutive-on quorum sensing strain BB721; 95% of 750 active; shares compounds with AI-2 QS mod; inhibition, % at 7.5 µM; Vibrio harveyi BB721 luminescence, 9 h;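 active = inhibition above about 80% in every replicate, not just on average, limit read from the data; inconclusive = at least half of replicates past the limit, but not all; inactive = fewer than half of replicates past the limit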
# BB721 growth: retest Vibrio harveyi BB721 growth inhibition; shares compounds with AI-2 QS mod; growth inhibition, % at 7.5 µM; OD600 absorbance, 9 h; AID 2728; 3% of 750 active;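 active = every replicate shows growth inhibition above 50%; inconclusive = at least half but not all replicates above 50% inhibition; inactive = under half of replicates above 50% inhibition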
# JMH597 AI-2 mod: Vibrio harveyi AI-2 signaling luminescence modulation – JMH597 strain, confirmation | 97% of 750 active | shares compounds with AI-2 QS mod | inhibition, % at 7.5 µM | AID 2736 | Vibrio harveyi JMH597 AI-2 quorum sensing luminescence, 9 h; luxN and CqsS knockout, AI-2 only;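 active = every replicate shows more than 75% inhibition of signal versus neutral control wells; inconclusive = half to three quarters of replicates exceed 75% inhibition; inactive = fewer than half of replicates exceed 75% inhibition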
# Active calls of the source: *; i = inactive; ? = inconclusive; / = no result given.
SMILES,Dyrk1A ADPGlo,GSK3beta inhib,STK33 inh,GSK3A inh,AI-2 QS mod,Rce1 inhib,JMH597 growth,BB721 lum counter,BB721 growth,JMH597 AI-2 mod
Oc1ccc(Br)cc1CNc1cnc2ccccc2c1,6,-1,-2,-1,-97*,i,19,99*,6,100*
Cc1ccc(O)c(CNc2ccc(S(=O)(=O)Nc3nccs3)cc2)c1,-8,1,1,0,-89*,i,19,93*,28,95*
Cc1ccc(OCC(=O)O/N=C(\N)c2ccccn2)cc1,-2,0,-2,-3,-4,i,/,/,/,/
C[C@H](CO)N1C[C@H](C)[C@@H](CN(C)C(=O)Nc2ccc(C(F)(F)F)cc2)Oc2ccc(NS(=O)(=O)c3cn(C)cn3)cc2C1=O,6,/,0,1,/,/,/,/,/,/
O=C(Cc1ccc(Cl)cc1)N/N=C/c1ccncc1,0,-1,2,1,-81*,i,-25,92*,6,92*
Cc1cccc2cc(C#N)c(NCCNC(=S)NCCCN3CCOCC3)nc12,/,-1,1,31,10,i,/,/,/,/
Cc1ccc(S(=O)(=O)N2CCN(C(=O)CN3CCN(c4ccc(O)cc4)CC3)CC2)cc1,3,/,/,/,/,/,/,/,/,/
COc1ccc(C2C(C#N)=C(SC)NC3=C2C(=O)CC(C)(C)C3)cc1 (stereo not drawn),9,3,1,10,9,i,/,/,/,/
O=C1c2ccccc2NC(c2ccc(Br)s2)N1O (stereo not drawn),/,3,-2,0,71,i,/,/,/,/
COc1ccc(CNC(=S)Nc2cccc(Cl)c2)cc1,/,1,-1,2,-84*,i,0,95*,7,95*
CCCCOC(=O)Nc1ccc(S(=O)(=O)Nc2ncccn2)cc1,-4,1,0,-1,-91*,i,-16,96*,-18,97*
CC1(c2ccc(OC(F)F)cc2)NC(=O)N(CC(=O)Nc2ccc3c(c2)OCO3)C1=O (stereo not drawn),2,-1,-1,-6,-94*,i,-4,96*,-11,97*
CCCOc1ccc(OCCSc2nnc(N)s2)cc1,0,-2,1,2,26,i,/,/,/,/
CN(CC(=O)NC(=O)NCc1ccccc1)CC(=O)Nc1ccc(Cl)c(Cl)c1,/,/,0,-3,/,/,/,/,/,/
COc1cccc(NC(=O)CN2C(=O)NC(C)(c3ccc(C)cc3)C2=O)c1 (stereo not drawn),1,-5,-1,-3,-90*,i,21,92*,25,95*
Cc1ccc(SCC(=O)NCCc2ccc(F)cc2)cc1,/,1,-1,-8,20,i,/,/,/,/
CC(C)(C)C(=O)Cn1nnc(-c2ccc(C(F)(F)F)cc2)n1,-4,-2,-1,-2,-80*,i,-30,90*,-1,93*
CCc1ccc(CNC(=O)Cn2nc(-c3ccc(C)cc3)ccc2=O)cc1,/,12,-1,-1,-79*,i,38,90*,49,94*
COc1cccc(NC(=O)CN2C(=O)NC(c3ccccc3)(c3ccccc3)C2=O)c1,-8,-2,0,-1,-93*,i,8,93*,10,97*
CN(c1ccc(C(=O)N2CCN(Cc3ccccc3)CC2)cc1)S(=O)(=O)c1ccc(Cl)cc1,1,0,-1,-2,-1,i,/,/,/,/
CC(C)Cc1ccc(S(=O)(=O)Nc2ccccn2)cc1,12,1,0,-5,-93*,i,27,98*,-15,100*
O=C1CCC(C(=O)N2CCCC(Nc3ccc(F)cc3)C2)=NN1 (stereo not drawn),/,3,-1,0,0,i,/,/,/,/
O=C(Cn1nnc(-c2ccccc2)n1)c1ccccc1,3,-1,-1,-6,-94*,i,28,98*,2,99*
COc1ccccc1NC(=O)C1CC(C)OC1=O (stereo not drawn),5,3,-1,-1,-6,i,/,/,/,/
COc1ccc2ccc(O)c(CN(C)CC(=O)Nc3ccccc3C(F)(F)F)c2c1,8,0,-1,1,22,i,/,/,/,/
SMILES,Dyrk1A ADPGlo,GSK3beta inhib,STK33 inh,GSK3A inh,AI-2 QS mod,Rce1 inhib,JMH597 growth,BB721 lum counter,BB721 growth,JMH597 AI-2 mod
COc1cc2ccccc2cc1C(=O)N(CCN(C)C)c1nc2c(OC)ccc(OC)c2s1,9,-1,2,6,9,i,/,/,/,/
Cc1cc(NCCCCCCCNc2cc(C)nc3cc([N+](=O)[O-])ccc23)c2ccc([N+](=O)[O-])cc2n1,-4,/,/,/,/,/,/,/,/,/
CC(C)CC1(C)NC(=O)N(CC(=O)Nc2ccc3c(c2)CCC3)C1=O (stereo not drawn),7,-4,-1,-2,-85*,i,2,90*,-11,94*
O=C(Nc1nc2ccccc2s1)c1ccccc1,24,0,4,1,5,i,/,/,/,/
O=C(CN1c2cccc3cccc(c23)S1(=O)=O)Nc1ccc(S(=O)(=O)N2CCOCC2)cc1,4,-5,-1,-1,7,i,/,/,/,/
CCCCn1nc(C(=O)Nc2ccccc2N2CCCC2)c2ccccc2c1=O,2,/,1,3,/,/,/,/,/,/
COc1cc(/C=c2\s/c(=C\C(=O)C(C)(C)C)[nH]c2=O)cc(OC)c1OC,1,-9,1,4,-4,/,/,/,/,/
CN(C)C=NC1=NN(c2cccc(C(F)(F)F)c2)CC1,5,-1,-1,/,17,i,/,/,/,/
CC(C)CC(=O)/C=C/n1c(=S)oc2ccccc21,3,0,0,1,-86*,i,29,93*,31,93*
COc1cccc(/C=N/n2c(C3CCCCC3)n[nH]c2=S)c1OC,-2,2,-2,-1,13,i,/,/,/,/
Cc1ccc(CNC(=O)Nc2cccs2)cc1,5,-20,-1,0,-82*,i,15,95*,25,95*
COc1ccc2cc(C[C@@H]3CC[C@@H](CO)O3)ccc2c1,-1,/,/,/,/,/,/,/,/,/
CC(=O)c1[nH]c(C)c(C(=O)N2CCCC(Nc3cccc(F)c3)C2)c1C (stereo not drawn),3,0,-1,-1,6,i,/,/,/,/
Nc1[nH]nc2nc(-c3ccccc3)[nH]c(=O)c12,-4,3,2,9,11,i,/,/,/,/
c1ccc2oc(SCc3cn4ccccc4n3)nc2c1,/,-1,-1,-2,-78*,i,3,92*,3,95*
Cc1ccc(-c2[nH]ncc2C(=O)c2ccc(Br)cc2)c(O)c1,3,0,0,3,-95*,i,14,97*,-5,98*
